Assay results published in ChEMBL document CHEMBL1240476, “Synthesis and antiproliferative activity of indolizinophthalazine-5,12-dione derivatives, DNA topoisomerase IB inhibitors” (Eur J Med Chem, 2010).

Key:
[1] = tested on: MCF7; assay: Cytotoxicity against human MCF7 cells after 48 hrs by MTT assay; type: functional, cell-based; conditions: MCF7, 48 h
[2] = Cytotoxicity against human GLC82 cells after 48 hrs by MTT assay; type: functional, cell-based; conditions: GLC82, 48 h
[3] = Cytotoxicity against human MCF7/ADR cells after 48 hrs by MTT assay; type: functional, cell-based; conditions: NCI/ADR-RES
[4] = tested on: NCI-H460; assay: Cytotoxicity against human NCI-H460 cells after 48 hrs by MTT assay; type: functional, cell-based; conditions: NCI-H460, 48 h
[5] = Inhibition of topoisomerase 1B-mediated relaxation of supercoiled pBR322 DNA at 125 uM after 30 mins by agarose gel electrophoresis
Outline: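 TOP1-mediated relaxation of supercoiled DNA: enzyme and DNA incubated with serially diluted compound, 1 to 125 across four lanes. Controls were DNA without enzyme or drug, and DNA plus enzyme without drug. Read-out was the supercoiled versus relaxed DNA bands, scored as percent inhibition of TOP1 catalytic activity.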

[6] = Inhibition of topoisomerase 1B-mediated relaxation of supercoiled pBR322 DNA at 1 uM after 30 mins by agarose gel electrophoresis
Outline: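 TOP1 relaxation of supercoiled DNA was run with enzyme, DNA and serially diluted drug (1 to 125). Controls were DNA without enzyme or drug, and DNA plus enzyme without drug. Supercoiled and relaxed DNA bands were resolved by gel and compared.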

| Structure (SMILES) | IC50 [1] [µM] | IC50 [2] [µM] | IC50 [3] [µM] | IC50 [4] [µM] | inhibition [5] [%] | inhibition [6] [%] |
| --- | --- | --- | --- | --- | --- | --- |
| CCOC(=O)c1c2c(n3ccccc13)C(=O)c1cnncc1C2=O | > 25 | > 25 | > 25 | > 25 |  |  |
| Cc1c2c(n3ccccc13)C(=O)c1cnncc1C2=O | 1.67 | 1.92 | 14.1 | 1.21 |  |  |
| N#Cc1c2c(n3ccccc13)C(=O)c1cnncc1C2=O | 1.09 | 1.13 | 0.81 | 9.32 | 100 | 23 |
| CCOC(=O)c1c2c(n3cccc(O)c13)C(=O)c1cnncc1C2=O | 20.8 | 11.6 | > 25 | 23.5 |  |  |
| O=C1c2cnncc2C(=O)c2c1cc1ccccn21 | 14.7 | 10.8 | 11.7 | 11.4 |  |  |
| CC(=O)c1c2c(n3ccccc13)C(=O)c1cnncc1C2=O |  | 24.7 | 11.2 | 21.3 |  |  |
| CCOC(=O)c1c2c(n3cccc(Cl)c13)C(=O)c1cnncc1C2=O | 1.2 | 1.09 | 1.6 | 1.44 |  |  |
| COC(=O)c1c2c(n3ccccc13)C(=O)c1cnncc1C2=O | 23.7 | 13.7 | 17 | 9.94 |  |  |
| CC[C@@]1(O)C(=O)OCc2c1cc1n(c2=O)Cc2cc3ccccc3nc2-1 [CAMPTOTHECIN] |  | > 25 |  | > 25 | 73 |  |
| CCOC(=O)c1c2c(n3cccc(C)c13)C(=O)c1cnncc1C2=O | 1.22 | 10.3 | 1.55 | 1.18 |  |  |
| CC(=O)c1c2c(n3cccc(F)c13)C(=O)c1cnncc1C2=O | 10.7 | 1.85 | 13.2 | 10.6 |  |  |
| CCOC(=O)c1c2c(n3cc(C)ccc13)C(=O)c1cnncc1C2=O | 12.2 | 9.87 | 18.7 | 11.1 |  |  |
